Data from ChEMBL document CHEMBL4028905, “A Unique Approach to Design Potent and Selective Cyclic Adenosine Monophosphate Response Element Binding Protein, Binding Protein (CBP) Inhibitors” (J Med Chem, 2017).
Calls of active or inactive are those of the source. No cut-off for these calls is given here.

Columns and labels:
CREB-binding protein [1] = molecular target: T1, CREB-binding protein (Homo sapiens, UniProt Q92793); assay: Inhibition of His tagged recombinant CBP (unknown origin) by TR-FRET assay
Outline: (§1)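 Recombinant His-tagged bromodomains purified by Ni affinity, tag removed with thrombin, checked by mass spectrometry. Assay is TR-FRET competition against a biotinylated small-molecule ligand. Normalized inhibition vs concentration fit to 4-parameter Hill equation; […] for optimization.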

[2] = molecular target: Bromodomain-containing protein 4 (Homo sapiens, UniProt O60885); assay: Inhibition of His tagged recombinant BRD4 bromodomain 1 (unknown origin) by TR-FRET assay; outline: as §1
Homo sapiens = species on record: Homo sapiens; assay: Selectivity ratio of IC50 for His tagged recombinant BRD4 bromodomain 1 (unknown origin) to IC50 for His tagged recombinant CBP (unknown origin)
[3] = molecular target: CREB-binding protein/Histone acetyltransferase p300 (Homo sapiens, UniProt Q09472+Q92793); assay: Inhibition of P300/CBP in human MV4-11 cells assessed as reduction in MYC expression after 4 hrs by luminescence based assay; format: cell-based
Outline: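 MV-4-11 cells plated at 10,000 per well in RPMI1640 with 10% FBS and 2 mM L-glutamine. Compounds added in DMSO at a final 0.1% and incubated 4 h at 37 °C before MYC expression read-out; EC50 derived.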

[4] = Intrinsic clearance in human liver microsomes at 1 uM in presence of NADPH by LC-MS/MS analysis; format: ADME, microsome; settings: read-out: CLH
[5] = Intrinsic clearance in rat liver microsomes at 1 uM in presence of NADPH by LC-MS/MS analysis; format: ADME, microsome; settings: read-out: CLH
[6] = Intrinsic clearance in mouse liver microsomes at 1 uM in presence of NADPH by LC-MS/MS analysis; format: ADME, microsome; settings: read-out: CLH
[7] = Oral bioavailability in CD-1 mouse at 5 mg/kg by LC-MS/MS analysis; format: ADME, organism-based; settings: in vivo
Outline: (§2)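 Female CD-1 mice, 6–9 weeks, 20–35 g, n = 3 per route. Dosing was 1 mg/kg i.v. in PEG400/DMSO/water (35/10/55 v/v) or 5 mg/kg p.o. suspended in 0.5% methylcellulose/0.2% Tween 80. Serial tail-nick blood sampled to 24 h and diluted in K2EDTA water. Analysis by acetonitrile precipitation and LC–MS/MS (MRM, positive ESI); LLOQ 0.001 μM.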

[8] = molecular target: T2, Bromodomain-containing protein 9 (Homo sapiens, UniProt Q9H8M2); assay: Binding affinity to human BRD9 (R130 to V259) expressed in bacterial cells by BromoScan assay; format: cell-based
T2 sequence (Q9H8M2 whole entry): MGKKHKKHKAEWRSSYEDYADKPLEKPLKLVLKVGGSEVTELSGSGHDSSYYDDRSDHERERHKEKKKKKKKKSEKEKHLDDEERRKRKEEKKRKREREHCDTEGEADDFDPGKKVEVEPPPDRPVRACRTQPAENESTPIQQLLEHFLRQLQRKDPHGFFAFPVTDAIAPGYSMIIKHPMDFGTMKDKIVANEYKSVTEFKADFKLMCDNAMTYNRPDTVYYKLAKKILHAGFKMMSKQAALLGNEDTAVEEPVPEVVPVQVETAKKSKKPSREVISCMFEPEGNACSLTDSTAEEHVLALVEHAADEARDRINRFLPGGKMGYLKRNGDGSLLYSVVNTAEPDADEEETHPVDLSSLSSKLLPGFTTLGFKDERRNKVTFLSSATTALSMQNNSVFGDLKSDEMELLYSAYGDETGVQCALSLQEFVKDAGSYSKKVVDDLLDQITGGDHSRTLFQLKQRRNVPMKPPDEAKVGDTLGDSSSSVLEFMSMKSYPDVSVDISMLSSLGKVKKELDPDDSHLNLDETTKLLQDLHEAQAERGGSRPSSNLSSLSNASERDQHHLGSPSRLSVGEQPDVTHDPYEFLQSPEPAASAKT

[9] = molecular target: T3, Bromodomain-containing protein 7 (Homo sapiens, UniProt Q9NPI1); assay: Binding affinity to human BRD7 (L125 to R254) expressed in mammalian cells by BromoScan assay; format: cell-based
T3 sequence (Q9NPI1 whole entry): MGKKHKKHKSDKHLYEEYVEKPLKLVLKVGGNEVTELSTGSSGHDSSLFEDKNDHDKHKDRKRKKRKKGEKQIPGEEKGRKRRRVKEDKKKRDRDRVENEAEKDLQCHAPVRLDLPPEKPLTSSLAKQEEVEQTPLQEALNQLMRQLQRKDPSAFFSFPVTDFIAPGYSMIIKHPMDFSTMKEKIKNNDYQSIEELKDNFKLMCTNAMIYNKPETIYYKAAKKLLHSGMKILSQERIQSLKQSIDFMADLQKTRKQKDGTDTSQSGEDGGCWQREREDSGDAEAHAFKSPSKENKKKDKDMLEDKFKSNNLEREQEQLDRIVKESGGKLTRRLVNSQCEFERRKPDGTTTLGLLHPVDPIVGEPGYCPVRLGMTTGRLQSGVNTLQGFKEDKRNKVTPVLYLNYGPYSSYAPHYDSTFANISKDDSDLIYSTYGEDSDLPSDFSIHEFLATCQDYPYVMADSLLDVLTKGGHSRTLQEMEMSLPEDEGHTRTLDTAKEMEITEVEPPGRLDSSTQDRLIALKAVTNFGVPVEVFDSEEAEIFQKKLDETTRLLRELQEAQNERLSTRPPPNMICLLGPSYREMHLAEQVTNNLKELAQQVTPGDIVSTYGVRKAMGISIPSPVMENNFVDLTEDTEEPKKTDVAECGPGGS

[10] = molecular target: T4, Transcription intermediary factor 1-alpha (Homo sapiens, UniProt O15164); assay: Binding affinity to human TRIM24 (G862 to E980) expressed in bacterial cells by BromoScan assay; format: cell-based
T4 sequence (O15164 whole entry): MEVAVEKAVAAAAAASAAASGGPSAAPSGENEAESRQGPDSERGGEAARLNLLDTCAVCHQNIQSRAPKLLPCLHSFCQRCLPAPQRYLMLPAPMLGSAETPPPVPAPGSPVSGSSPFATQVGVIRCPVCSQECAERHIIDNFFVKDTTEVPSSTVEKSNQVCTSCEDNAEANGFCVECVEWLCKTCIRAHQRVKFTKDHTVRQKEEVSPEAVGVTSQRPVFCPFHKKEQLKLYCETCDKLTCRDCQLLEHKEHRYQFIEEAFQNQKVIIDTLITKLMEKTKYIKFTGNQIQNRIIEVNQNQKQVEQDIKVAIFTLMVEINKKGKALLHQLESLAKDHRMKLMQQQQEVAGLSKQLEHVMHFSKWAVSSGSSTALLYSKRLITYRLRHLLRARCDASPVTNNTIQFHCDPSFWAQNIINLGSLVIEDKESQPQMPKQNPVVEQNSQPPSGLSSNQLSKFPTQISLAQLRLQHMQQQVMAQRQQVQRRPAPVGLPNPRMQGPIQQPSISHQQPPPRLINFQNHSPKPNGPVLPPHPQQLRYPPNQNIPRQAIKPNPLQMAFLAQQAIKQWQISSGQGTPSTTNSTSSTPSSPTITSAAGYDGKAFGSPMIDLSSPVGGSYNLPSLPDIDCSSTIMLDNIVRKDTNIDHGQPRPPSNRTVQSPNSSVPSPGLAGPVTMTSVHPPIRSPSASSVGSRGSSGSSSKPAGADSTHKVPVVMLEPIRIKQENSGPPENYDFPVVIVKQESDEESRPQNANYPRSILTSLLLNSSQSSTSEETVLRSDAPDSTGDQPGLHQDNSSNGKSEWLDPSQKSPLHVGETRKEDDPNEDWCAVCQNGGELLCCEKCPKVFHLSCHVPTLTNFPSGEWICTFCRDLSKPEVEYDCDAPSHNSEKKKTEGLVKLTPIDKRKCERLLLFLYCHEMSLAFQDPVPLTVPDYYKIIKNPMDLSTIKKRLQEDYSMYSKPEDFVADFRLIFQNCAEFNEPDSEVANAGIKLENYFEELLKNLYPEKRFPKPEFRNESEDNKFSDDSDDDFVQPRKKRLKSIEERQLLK

[11] = molecular target: Bromodomain-containing protein 3 (Homo sapiens, UniProt Q15059); assay: Binding affinity to human BRD3 bromodomain 2 (G306 to P416) expressed in bacterial cells by BromoScan assay; format: cell-based
CREB-binding protein [12] = molecular target: T1, CREB-binding protein; assay: Binding affinity to human CBP (R1081 to G1197) expressed in bacterial cells by BromoScan assay; format: cell-based
[13] = molecular target: Histone acetyltransferase p300 (Homo sapiens) (UniProt Q09472); assay: Binding affinity to human P300 (A1040 to G1161) expressed in bacterial cells by BromoScan assay; format: cell-based
[14] = Total clearance in CD-1 mouse at 1 mg/kg, iv or 5 mg/kg, po by LC-MS/MS analysis; format: ADME, organism-based; settings: in vivo; outline: as §2
[15] = Volume of distribution at steady state in CD-1 mouse at 1 mg/kg, iv or 5 mg/kg, po by LC-MS/MS analysis; format: ADME, organism-based; settings: in vivo, read-out: Vdss; outline: as §2
[16] = Half life in CD-1 mouse at 1 mg/kg, iv by LC-MS/MS analysis; format: ADME, organism-based; settings: in vivo; outline: as §2

Bromodomain-containing protein 3, sequence (Q15059 whole entry): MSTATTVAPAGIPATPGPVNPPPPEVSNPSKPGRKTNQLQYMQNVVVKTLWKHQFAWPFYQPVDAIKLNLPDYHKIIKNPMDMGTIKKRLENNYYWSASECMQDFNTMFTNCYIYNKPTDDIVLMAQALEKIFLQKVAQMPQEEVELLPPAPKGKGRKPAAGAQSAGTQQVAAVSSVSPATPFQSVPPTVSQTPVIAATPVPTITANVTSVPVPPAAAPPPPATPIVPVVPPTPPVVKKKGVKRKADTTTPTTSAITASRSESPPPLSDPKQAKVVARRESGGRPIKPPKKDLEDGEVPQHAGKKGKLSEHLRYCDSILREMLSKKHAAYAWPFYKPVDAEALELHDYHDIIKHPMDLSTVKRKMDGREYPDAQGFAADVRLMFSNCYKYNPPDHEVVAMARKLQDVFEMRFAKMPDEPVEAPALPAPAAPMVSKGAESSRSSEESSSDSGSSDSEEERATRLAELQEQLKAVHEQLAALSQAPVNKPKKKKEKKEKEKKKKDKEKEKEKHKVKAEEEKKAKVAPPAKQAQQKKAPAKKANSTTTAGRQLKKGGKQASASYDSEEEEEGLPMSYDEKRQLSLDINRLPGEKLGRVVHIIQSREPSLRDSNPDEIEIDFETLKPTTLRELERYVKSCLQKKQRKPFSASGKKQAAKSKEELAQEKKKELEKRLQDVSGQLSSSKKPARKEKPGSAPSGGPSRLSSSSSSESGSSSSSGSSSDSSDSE
Histone acetyltransferase p300 (Homo sapiens), sequence (Q09472 whole entry): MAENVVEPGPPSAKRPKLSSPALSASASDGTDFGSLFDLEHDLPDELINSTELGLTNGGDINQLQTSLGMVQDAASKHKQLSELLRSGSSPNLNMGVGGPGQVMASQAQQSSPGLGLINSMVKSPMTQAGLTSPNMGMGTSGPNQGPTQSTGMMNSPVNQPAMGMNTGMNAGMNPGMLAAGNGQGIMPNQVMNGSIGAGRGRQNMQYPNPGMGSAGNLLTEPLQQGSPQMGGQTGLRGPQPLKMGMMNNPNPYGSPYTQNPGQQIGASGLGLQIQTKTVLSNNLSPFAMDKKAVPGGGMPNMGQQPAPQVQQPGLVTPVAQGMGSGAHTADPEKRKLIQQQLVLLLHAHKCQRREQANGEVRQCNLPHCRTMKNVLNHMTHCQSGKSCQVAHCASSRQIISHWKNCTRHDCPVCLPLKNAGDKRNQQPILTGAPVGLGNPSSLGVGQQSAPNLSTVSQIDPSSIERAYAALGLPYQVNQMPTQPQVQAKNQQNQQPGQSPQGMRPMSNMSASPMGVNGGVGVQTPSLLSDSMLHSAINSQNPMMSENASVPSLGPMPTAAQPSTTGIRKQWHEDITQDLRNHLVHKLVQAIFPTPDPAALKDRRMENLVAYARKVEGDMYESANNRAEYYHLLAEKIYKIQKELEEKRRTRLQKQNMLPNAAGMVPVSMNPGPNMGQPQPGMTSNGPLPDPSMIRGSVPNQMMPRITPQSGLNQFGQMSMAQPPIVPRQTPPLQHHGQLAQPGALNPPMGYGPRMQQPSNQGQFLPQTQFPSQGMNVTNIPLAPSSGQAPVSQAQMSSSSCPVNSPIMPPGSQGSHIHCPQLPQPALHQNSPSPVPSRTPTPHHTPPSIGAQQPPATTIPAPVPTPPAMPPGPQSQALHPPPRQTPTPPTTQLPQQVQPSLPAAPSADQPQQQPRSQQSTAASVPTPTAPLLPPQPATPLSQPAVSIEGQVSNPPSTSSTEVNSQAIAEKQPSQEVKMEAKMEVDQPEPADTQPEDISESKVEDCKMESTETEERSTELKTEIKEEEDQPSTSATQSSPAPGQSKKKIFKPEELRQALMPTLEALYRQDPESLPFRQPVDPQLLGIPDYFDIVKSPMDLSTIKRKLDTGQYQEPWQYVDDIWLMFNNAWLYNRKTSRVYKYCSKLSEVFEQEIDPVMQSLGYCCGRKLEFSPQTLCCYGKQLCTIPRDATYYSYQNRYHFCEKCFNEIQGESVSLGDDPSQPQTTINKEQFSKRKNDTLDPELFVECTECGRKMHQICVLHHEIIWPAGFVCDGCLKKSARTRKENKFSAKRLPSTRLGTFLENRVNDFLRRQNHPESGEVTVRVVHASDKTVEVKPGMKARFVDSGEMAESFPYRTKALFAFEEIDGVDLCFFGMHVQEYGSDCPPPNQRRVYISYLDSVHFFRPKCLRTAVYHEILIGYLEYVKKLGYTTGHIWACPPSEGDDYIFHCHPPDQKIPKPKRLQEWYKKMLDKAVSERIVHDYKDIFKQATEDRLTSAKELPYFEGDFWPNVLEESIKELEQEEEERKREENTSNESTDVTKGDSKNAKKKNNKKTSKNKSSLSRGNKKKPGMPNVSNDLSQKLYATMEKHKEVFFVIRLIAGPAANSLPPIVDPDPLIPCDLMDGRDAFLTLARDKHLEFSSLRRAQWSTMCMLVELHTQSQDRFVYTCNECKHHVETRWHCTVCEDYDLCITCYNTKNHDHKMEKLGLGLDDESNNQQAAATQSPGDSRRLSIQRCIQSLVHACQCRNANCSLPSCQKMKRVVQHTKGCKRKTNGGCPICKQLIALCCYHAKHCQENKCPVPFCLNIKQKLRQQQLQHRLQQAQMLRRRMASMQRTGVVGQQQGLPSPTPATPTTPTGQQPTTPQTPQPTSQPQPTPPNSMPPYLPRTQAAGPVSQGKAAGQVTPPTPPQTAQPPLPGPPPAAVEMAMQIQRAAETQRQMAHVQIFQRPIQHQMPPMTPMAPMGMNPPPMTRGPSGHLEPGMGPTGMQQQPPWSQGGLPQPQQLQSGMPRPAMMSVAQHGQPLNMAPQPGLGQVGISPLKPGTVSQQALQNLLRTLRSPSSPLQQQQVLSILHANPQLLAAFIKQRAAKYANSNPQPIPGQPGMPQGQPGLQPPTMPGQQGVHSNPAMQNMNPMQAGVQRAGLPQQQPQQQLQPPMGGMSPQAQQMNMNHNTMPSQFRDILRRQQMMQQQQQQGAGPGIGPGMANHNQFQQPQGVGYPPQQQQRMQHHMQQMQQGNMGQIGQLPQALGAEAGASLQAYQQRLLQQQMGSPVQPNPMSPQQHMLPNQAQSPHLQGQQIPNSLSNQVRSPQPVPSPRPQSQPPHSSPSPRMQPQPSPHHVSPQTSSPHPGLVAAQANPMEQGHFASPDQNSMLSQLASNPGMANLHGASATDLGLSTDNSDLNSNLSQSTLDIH

CNC(=O)c1c[nH]c2c(C(C)C)nc(N3CCCc4cc(-c5cnn(C)c5)c(C(F)F)cc43)cc12
IC50 (CREB-binding protein [1]): 2.2 nM
IC50 [2]: 2300 nM
Ratio IC50 (Homo sapiens): 1050
EC50 [3]: 53 nM
CLint scaled at 1 µM [4]: 13 mL/min/kg
CLint scaled at 1 µM [5]: 25 mL/min/kg
CLint scaled at 1 µM [6]: 50 mL/min/kg
bioavailability [7]: 52%
Kd [8]: > 10000 nM
Kd [9]: > 10000 nM
Kd [10]: > 10000 nM
Kd [11]: > 10000 nM
Activity (CREB-binding protein [12]): Active
Activity [13]: Active
clearance [14]: 18.2 mL/min/kg
Vd [15]: 1.9 L/kg
half-life [16]: 1.3 h
